Assay outcomes deposited in PubChem by The Scripps Research Institute Molecular Screening Center.
The list is not random: actives were taken first. Their share in the collection is about 0.55%.
TRPN1 ag – activates the zebrafish TRPN1 channel | HEK293 zebrafish TRPN1-YFP, Fluo-8 calcium fluorescence; 100% = response to 87 µM carbachol | activation, % at 3 µM | 220,000 tested, 0.18% active | AID 1424;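 active = activation above its plate's cutoff, the mean activation of test wells on that plate plus 3 SD, cut at about 19% in these data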;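 also: 0% = DMSO alone and 100% = 87 µM carbachol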
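Material: zebrafish TRPN1-YFP in HEK293 cells. Doses: one dose of 3 µM, 0.3% DMSO. Incubation: dye 1 h 37 °C plus 30 min RT. Measured by: intracellular calcium fluorescence with Fluo-8.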
V1R ag counter – V1a receptor agonism, counter-screen for OXTR agonists. P37288. CHO-V1R cells, Fluo-8 calcium fluorescence, agonist mode; 0% DMSO, 100% 3 nM vasopressin. activation, % at 3 µM. 320,000 tested, 0.25% active;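 active = activation above the mean activation of all tested compounds plus 3 SD, per screening run, cut at about 20% in these data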;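 also: signal is peak over basal fluorescence ratio across a 100 second FLIPR read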
TRPML3 agonist – agonists of human TRPML3 channel. Q8TDD5. HEK293 TRPML3-YFP, Fluo-8 calcium fluorescence; 100% = the carbachol control signal. activation, % at 3 µM. 220,000 tested, 0.29% active;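 active = activation above its plate's cutoff, the mean activation of the plate's test wells plus 3 SD, cut at about 12% in these data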;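 also: 0% = DMSO only wells and 100% = carbachol wells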
Target sequence (Q8TDD5 whole entry, looked up): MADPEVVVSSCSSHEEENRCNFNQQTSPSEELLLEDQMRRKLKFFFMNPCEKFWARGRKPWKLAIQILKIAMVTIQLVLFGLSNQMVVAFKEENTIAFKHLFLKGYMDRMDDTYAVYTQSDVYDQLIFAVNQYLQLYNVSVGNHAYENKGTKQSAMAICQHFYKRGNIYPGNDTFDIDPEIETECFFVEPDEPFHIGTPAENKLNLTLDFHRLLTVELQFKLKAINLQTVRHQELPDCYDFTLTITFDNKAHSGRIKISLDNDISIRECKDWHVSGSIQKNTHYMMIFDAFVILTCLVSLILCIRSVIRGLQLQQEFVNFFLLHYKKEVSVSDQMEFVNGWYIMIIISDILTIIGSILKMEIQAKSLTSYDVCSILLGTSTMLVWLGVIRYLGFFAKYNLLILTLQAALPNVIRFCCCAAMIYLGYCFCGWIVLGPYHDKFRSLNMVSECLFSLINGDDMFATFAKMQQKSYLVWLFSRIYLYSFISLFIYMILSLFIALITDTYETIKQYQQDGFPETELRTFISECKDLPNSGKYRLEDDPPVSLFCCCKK
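Test system: HEK293 cells stably carrying human TRPML3-YFP; Doses: single dose, 3 µM final nominal compound, 0.3% DMSO final; Schedule: dye loading 1 h 37 °C then 30 min ambient, 125 s read; Technique: Fluo-8 calcium fluorescence; Benchmarks: high control carbachol 87 µM, low control DMSO.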
OXTR potentiator – potentiators of human oxytocin receptor. P30559. CHO-OTR cells, Fluo-8 calcium fluorescence, potentiator mode; 0% = oxytocin EC15, 100% = EC100. activation, % at 3 µM. 320,000 tested, 0.061% active. AID 2445;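 active = activation above that plate's cutoff, the mean activation of tested compounds plus 3 SD, cut at about 6.6% in these data, passing the limit was not always enough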;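 also: 100% uses oxytocin at 75 nM as the full agonist control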
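Material: CHO-OTR cells, human receptor; compound dosing: single dose, 3.0 µM nominal final compound concentration; schedule: 6 min compound pre-incubation at room temperature, 100 s kinetic read; measured by: kinetic Fluo-8 calcium fluorescence; read-out basis: % activation vs EC15 and EC100 oxytocin; controls: EC15 oxytocin alone as 0%, 75 nM oxytocin as 100%; replicates: singlicate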
OXTR agonist – agonists of human oxytocin receptor. P30559. CHO-OTR cells, Fluo-8 calcium fluorescence; normalized: DMSO 0%, oxytocin 100%. activation, % at 3 µM. 320,000 tested, 0.32% active;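 active = activation above the mean of all tested compounds plus 3 SD, cutoff set per screening run, cut at about 20% in these data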;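 also: peak over basal fluorescence ratio from a 100 s FLIPR kinetic read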
V1R ag confirm – human V1a receptor agonism, confirmation | shares compounds with V1R ag counter | CHO-V1R cells, Fluo-8 calcium fluorescence, agonist | activation, % at 3 µM | 180 tested, 20% active;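 active = average activation exceeds primary screen hit cutoff, cut at about 21% in these data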;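 also: peak over basal fluorescence ratio during a 100 s FLIPR read; 0% = DMSO only wells and 100% = 3 nM vasopressin wells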
OXTR counter – counter-screen for V1a receptor agonists: oxytocin receptor agonists | shares compounds with V1R ag counter | CHO-OTR cells, Fluo-8 calcium fluorescence, agonist | activation, % at 3 µM | 180 tested, 10% active | AID 434969;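 active = mean activation over three repeats above the cutoff from the earlier oxytocin receptor agonist screen, cut at about 20% in these data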;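 also: peak over minimum fluorescence ratio within a 100 second FLIPR read; 0% = DMSO only wells and 100% = oxytocin high control wells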
* marks the source's active call; other numbers are inactive results.

What do the screens show for `COc1ccccc1CNC(=O)COC(=O)C1CCN(S(=O)(=O)c2ccccc2)CC1`?
V1R ag counter: 0; OXTR potentiator: 2; OXTR agonist: 0

Results for O=C(NNC(=S)NC(=O)c1ccco1)c1ccc(F)cc1 ?
TRPN1 ag: 4; V1R ag counter: 29*; TRPML3 agonist: 4; OXTR potentiator: -12; OXTR agonist: 19; V1R ag confirm: 11; OXTR counter: 6

Results for CC(C)(C)CNC(=O)c1cccc2c1C(=O)c1ccc(N3CCCC3)cc1S2(=O)=O ?
V1R ag counter: 11; OXTR potentiator: -9; OXTR agonist: 8

Results for CC(C)(C)OC(=O)N[C@H](C(=O)OC(C)(C)C)c1ccc2c(c1)OCO2 ?
V1R ag counter: -1; OXTR potentiator: 0; OXTR agonist: -2

What do the screens show for `COc1cccc(-c2c(C(=O)N/N=C/c3ccsc3)nnn2-c2nonc2N)c1`?
V1R ag counter: 25*; OXTR potentiator: -8; OXTR agonist: 8; V1R ag confirm: 17; OXTR counter: 5

How did CCCOc1ccc(-c2c(C(=O)N/N=C/c3ccncc3)nnn2-c2nonc2N)cc1 do in these assays?
V1R ag counter: 21*; OXTR potentiator: -13; OXTR agonist: 9; V1R ag confirm: 0; OXTR counter: 0

Results for CC1CCC(NC(=O)CN2C(=O)NC3(CCCCCC3)C2=O)CC1 (configuration not stated) ?
V1R ag counter: 0; OXTR potentiator: 0; OXTR agonist: -2

Results for CCOC(=O)c1c(CN2CCCCC2)oc2ccc(OC)cc12 ?
TRPN1 ag: -1; V1R ag counter: -1; TRPML3 agonist: -1; OXTR potentiator: -3; OXTR agonist: -1

Results for COc1ccc(CC(=O)Nc2ccc(NC(=O)c3ccccc3F)cc2)cc1 ?
TRPN1 ag: 2; V1R ag counter: 32*; TRPML3 agonist: 0; OXTR potentiator: -8; OXTR agonist: 0; V1R ag confirm: 13; OXTR counter: 3

Results for COc1ccc(CCn2c(-c3ccccc3)nc3c(c(=O)c4ccccc4n3C)c2=O)cc1 ?
TRPN1 ag: 0; V1R ag counter: 0; TRPML3 agonist: 1; OXTR potentiator: 2; OXTR agonist: 0

What do the screens show for `CC(Oc1ccc2ccc(=O)oc2c1)C(=O)N1CCOCC1` (configuration not stated)?
V1R ag counter: 21*; OXTR potentiator: 0; OXTR agonist: 0; V1R ag confirm: 0; OXTR counter: 0

Results for O=C(Nc1cccc(Cl)c1)Nc1ccc2nccnc2c1 ?
V1R ag counter: 23*; OXTR potentiator: -15; OXTR agonist: 14; V1R ag confirm: 10; OXTR counter: 10

How did CC(OC(=O)C1CC1)C(=O)Nc1cccc(S(=O)(=O)N2CCOCC2)c1 (configuration not stated) do in these assays?
V1R ag counter: 1; OXTR potentiator: 2; OXTR agonist: 1

What do the screens show for `CC1(C)CC(=O)C(C(C2=C(O)CC(C)(C)CC2=O)c2ccc(Cl)c([N+](=O)[O-])c2)C(=O)C1` (configuration not stated)?
TRPN1 ag: 0; V1R ag counter: 48*; TRPML3 agonist: -1; OXTR potentiator: -6; OXTR agonist: 8; V1R ag confirm: 16; OXTR counter: 10

Results for CCn1c(=O)c(C(=O)NNC(=O)c2ccccc2Br)c(O)c2ccccc21 ?
V1R ag counter: 47*; OXTR potentiator: -12; OXTR agonist: 11; V1R ag confirm: 1; OXTR counter: 1

Results for CCCc1nnc(NC(=O)CCC(=O)NC2CCCC2)s1 ?
V1R ag counter: 1; OXTR potentiator: -4; OXTR agonist: 2

What do the screens show for `CCn1c(=O)c(C(=O)NNC(=O)c2cccc(Cl)c2)c(O)c2ccccc21`?
V1R ag counter: 26*; OXTR potentiator: -11; OXTR agonist: 14; V1R ag confirm: 17; OXTR counter: 11

What do the screens show for `Cc1ccc(-c2c(C(=O)N/N=C/c3ccco3)nnn2-c2nonc2N)cc1`?
V1R ag counter: 28*; OXTR potentiator: -10; OXTR agonist: 9; V1R ag confirm: 8; OXTR counter: 11

What do the screens show for `N#C/C(=C(/O)CSc1ccccn1)c1nc2ccccc2s1`?
TRPN1 ag: 7; V1R ag counter: 27*; TRPML3 agonist: 2; OXTR potentiator: -15; OXTR agonist: 14; V1R ag confirm: 2; OXTR counter: 1

What do the screens show for `Cc1ccc(NC(=O)Nc2c(C)n(C)n(-c3ccccc3)c2=O)cc1`?
V1R ag counter: 21*; OXTR potentiator: -6; OXTR agonist: 1; V1R ag confirm: 0; OXTR counter: 0

What do the screens show for `COc1ccc(N2C(=O)CSC23C(=O)N(CC(=O)NC2CCCC2)c2ccccc23)cc1` (configuration not stated)?
V1R ag counter: 0; OXTR potentiator: -4; OXTR agonist: -1

What do the screens show for `COc1ccc2nc(NC(=O)Cc3ccc(OC)c(S(=O)(=O)N4CCOCC4)c3)sc2c1`?
TRPN1 ag: 1; V1R ag counter: 23*; TRPML3 agonist: 1; OXTR potentiator: -18; OXTR agonist: 18; V1R ag confirm: 1; OXTR counter: 5

What do the screens show for `CC(NC(=O)C12CC3CC(CC(O)(C3)C1)C2)c1ccccc1` (configuration not stated)?
V1R ag counter: 1; OXTR potentiator: -9; OXTR agonist: 0

How did Cn1c(=O)c(NC2CCCCC2)c2c3c(cccc31)C(=O)c1ccccc1-2 do in these assays?
TRPN1 ag: 18; TRPML3 agonist: 9

Results for S=c1[nH]nc(-c2cccs2)n1/N=C/c1c(Cl)cccc1Cl ?
TRPN1 ag: -3; V1R ag counter: 27*; TRPML3 agonist: 1; OXTR potentiator: -10; OXTR agonist: 13; V1R ag confirm: 14; OXTR counter: 1

What do the screens show for `O=C1C(Cl)=C(NC2CCCCC2)C(=O)N1Cc1ccccc1`?
TRPN1 ag: -1; V1R ag counter: 0; TRPML3 agonist: 1; OXTR potentiator: -16; OXTR agonist: -3

What do the screens show for `CN(C)c1ncc(S(=O)(=O)c2ccc(Cl)cc2)c(-c2ccc(Cl)cc2Cl)n1`?
TRPN1 ag: 0; V1R ag counter: 1; TRPML3 agonist: 1; OXTR potentiator: -7; OXTR agonist: -1
